Laboratory results as given in PMC12640659 (Chemmedchem, 2025).
Values after ≈ are worked out from the molar mass of the structure shown. Where two headings read alike, the source gives them in different places.

Key:
[1] = tested on: HCC70 TNBC cell line; assay: Resazurin cytotoxicity assay, HCC70; type: cell-based; settings: for IC50: read-out: IC50 HCC70; for SI (HCC70): selectivity index versus nontumorigenic MCF12A
Summary of the method: (§1)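 Cells were seeded at 5.0 × 10^3 per well and left to attach overnight at 37 °C, 9% CO2, then treated with test compound for 96 h. A […] resazurin solution was added for 2–4 h at 37 °C and fluorescence read at ex 560/em 590 nm. Assays were run in triplicate, and IC50 was obtained by nonlinear regression.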

[2] = tested on: MDA‐MB‐231 triple‐negative breast cancer (TNBC) cell line; assay: Resazurin cytotoxicity assay, MDA-MB-231; type: cell-based; settings: for IC50: read-out: IC50 MDA‐MB231; for SI (MDA‐MB231): selectivity index versus nontumorigenic MCF12A
Summary of the method: as §1

[3] = tested on: MCF‐7 hormone receptor‐positive breast cancer cell line; assay: Resazurin cytotoxicity assay, MCF7; type: cell-based; settings: for IC50: read-out: IC50 MCF7; for SI (MCF7): selectivity index versus nontumorigenic MCF12A
Summary of the method: as §1

[4] = tested on: nontumorigenic breast epithelial cell line MCF12A; assay: Resazurin cytotoxicity assay, MCF12A; type: cell-based; settings: Homo sapiens, MCF-12A, 96 h, read-out: IC50 MCF12A
Summary of the method: as §1

[5] = tested on: K. pneumoniae ST512‐K30BO; assay: Antibacterial resazurin assay, drug-resistant K. pneumoniae; type: cell-based, Klebsiella pneumoniae; settings: 6 h; for MIC: Klebsiella pneumoniae, read-out: MIC K. pneumoniae; for MIC K. pneumoniae: resazurin, drug‐resistant ST512 strain, sixth column pair of SI-15
Summary of the method: (§2)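 Twofold dilutions of test compound (100–0.78 μM) were incubated with mid-log bacteria in LB broth at 37 °C for 6 h. Precultures were grown in LB for P. aeruginosa, S. aureus and E. coli, and in TSB for A. baumannii and K. pneumoniae. Cultures were diluted 1:1000, except S. aureus at 1:500. Resazurin (0.13 mg mL−1 solution) was added for 15–30 min and fluorescence read at 560/590 nm. Assays were run in duplicate with novobiocin and nalidixic acid controls, and MIC was fitted by nonlinear regression.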

[6] = tested on: HeLa cells; assay: Cytotoxicity against HeLa cells; type: cell-based; settings: Homo sapiens, read-out: IC50 HeLa cell
[7] = tested on: P. aeruginosa ATCC 27853; assay: Antibacterial resazurin assay, P. aeruginosa; type: cell-based, Pseudomonas aeruginosa; settings: for MIC: Pseudomonas aeruginosa, ATCC27853, 6 h, read-out: MIC P. aeruginosa; for MIC P. aeruginosa: resazurin, 6 h, mean ± SD
Summary of the method: as §2

[8] = tested on: E. coli ATCC 10536; assay: Antibacterial resazurin assay, E. coli; type: cell-based, Escherichia coli; settings: for MIC: Escherichia coli, ATCC10536, 6 h, read-out: MIC E. coli; for MIC E. coli: resazurin, 6 h, mean ± SD
Summary of the method: as §2

[9] = tested on: S. aureus ATCC 12600; assay: Antibacterial resazurin assay, S. aureus; type: cell-based, Staphylococcus aureus; settings: for MIC: Staphylococcus aureus, ATCC12600, 6 h, read-out: MIC S. aureus; for MIC S. aureus: resazurin, 6 h, mean ± SD
Summary of the method: as §2

[10] = tested on: A. baumannii ATCC 19606; assay: Antibacterial resazurin assay, A. baumannii; type: cell-based, Acinetobacter baumannii; settings: for MIC: Acinetobacter baumannii, ATCC19606, 6 h, read-out: MIC A. baumannii; for MIC A. baumannii: resazurin, 6 h, mean ± SD
Summary of the method: as §2

[11] = tested on: E. coli ATCC 10536; assay: Time-kill kinetics, E. coli; type: cell-based, Escherichia coli; settings: at 1x and 4x MICs, up to 5 h
Summary of the method: (§3)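 At 0.5, 1, 2, 3, 4 and 5 h, samples were pelleted, resuspended in 10 mM MgSO4 and serially diluted tenfold. Dilutions were spotted on LB agar for 16 h at 37 °C, and growth was compared visually with the untreated control.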

[12] = tested on: S. aureus ATCC 12600; assay: Time-kill kinetics, S. aureus; type: cell-based, Staphylococcus aureus; settings: at 1x and 4x MICs, up to 5 h
Summary of the method: as §3

[13] = resazurin, 96 h, mean ± SD (n = 3)

| Compound | IC50 [1, 13] [µM] | SI (HCC70) [1] | IC50 [2, 13] [µM] | SI (MDA‐MB231) [2] | IC50 [3, 13] [µM] | SI (MCF7) [3] | MIC K. pneumoniae [5] [µM] | MIC P. aeruginosa [7] [µM] | MIC E. coli [8] [µM] | MIC A. baumannii [10] [µM] | MIC S. aureus [9] [µM] | also measured |
| --- | --- | --- | --- | --- | --- | --- | --- | --- | --- | --- | --- | --- |
| N.N.[Cl][Pt][Cl] [Cisplatin, reference compound] | 2.6 ± 1.2 | 4.5 | 18.1 ± 1.2 | 0.6 | 4.4 ± 1.2 | 2.5 | – | – | – | – | – | – |
| C[C@@H](N)[C@H](O)CCCCCCCC(=O)CCCCCCCCCCCCCC[C@@H](O[C@@H]1O[C@H](CO)[C@H](O)[C@H](O)[C@H]1O)[C@@H](C)N [Compound 2, rhizochalin] | – | 2.2 | – | 1.0 | – | 1.8 | – | – | – | – | – | IC50 [4]: 4.25 ± 1.28 µM; MIC [5]: 8.52 ± 3.1 µM (≈ 5.39 µg/mL); IC50 ([1]; Homo sapiens, HCC70, 96 h): 1.94 ± 1.13 µM; IC50 ([2]; Homo sapiens, MDA-MB-231, 96 h): 4.59 ± 1.22 µM; IC50 [6]: 7.11 µM; MIC [7]: 3.84 ± 0.82 µM (≈ 2.43 µg/mL); MIC [8]: 6.15 ± 0.04 µM (≈ 3.89 µg/mL); MIC [9]: 3.64 ± 0.47 µM (≈ 2.3 µg/mL); IC50 ([3]; Homo sapiens, MCF7, 96 h): 2.43 ± 1.17 µM; MIC [10]: 6.29 ± 0.02 µM (≈ 3.98 µg/mL) |
| CC(N)C(O)CCCCCCCCCCCCCCC(=O)CCCCCCCC(O)C(C)N (stereo not shown) [Compound 2b, rhizochalinin] | 4.97 ± 1.2 | 4.2 | 6.78 ± 1.3 | 3.1 | 21.4 ± 1.2 | 1.0 | 23.78 ± 0.15 (≈ 11.2 µg/mL) | >50 | 49.1 ± 3.42 (≈ 23.1 µg/mL) | 55.7 ± 0.85 (≈ 26.2 µg/mL) | – | – |
| CCn1cc(C(=O)O)c(=O)c2ccc(C)nc21 [Nalidixic acid, reference compound] | – | – | – | – | – | – | – | – | – | – | – | MIC [5]: 28.8 ± 1.09 µM (≈ 6.7 µg/mL); Bactericidal endpoint, E. coli, in words [11]: did not achieve bactericidal endpoints; MIC [7]: 0.17 ± 0.01 µM (≈ 0.0395 µg/mL); MIC [8]: 0.47 ± 0.22 µM (≈ 0.109 µg/mL); MIC [10]: 1.28 ± 0.92 µM (≈ 0.297 µg/mL) |
| CO[C@@H]1[C@@H](OC(N)=O)[C@@H](O)[C@H](Oc2ccc3c(O)c(NC(=O)c4ccc(O)c(CC=C(C)C)c4)c(=O)oc3c2C)OC1(C)C [Novobiocin, reference compound] | – | – | – | – | – | – | – | – | – | – | – | Bactericidal endpoint, S. aureus, in words [12]: did not achieve bactericidal endpoints; MIC [9]: 0.002 ± 0.002 µM (≈ 0.00123 µg/mL) |
| oceanin [Compound 4b] | 117 ± 1.4 | 0.6 | 6.36 ± 1.4 | 10.4 | 8.39 ± 1.39 | 7.9 | >50 | >50 | >50 | >50 | >50 | – |
| pentaperbenzoyl oceanin [Compound 4c] | – | – | – | – | – | – | >50 | >50 | >50 | >50 | >50 | – |
| pentaperbenzoyl rhizochalinin C [Compound 3c] | – | – | – | – | – | – | >50 | >50 | >50 | >50 | >50 | – |
| rhizochalinin C [Compound 3b] | 6.43 ± 1.1 | 4.5 | 6.78 ± 1.2 | 4.3 | 26.4 ± 1.2 | 1.1 | >50 | >50 | >50 | >50 | >50 | – |
| tetraperbenzoyl rhizochalinin [Compound 2c] | – | – | – | – | – | – | >50 | >50 | >50 | >50 | >50 | – |
